Molecules are shown by their SMILES.

What is called IC50 is the concentration at which inhibition is half-maximal. As usually defined, the inhibition is the relative decrease from the control value, in per cent.

Assay [1] concerns HEL. As to the kind of experiment: Antiproliferative activity against HEL cells harboring JAK2 V617F mutant at 5 uM after 48 hrs by MTT assay. The format is functional, Homo sapiens.
In another assay the test system is PC-3. The assay is described as follows: Antiproliferative activity against human PC3 cells after 48 hrs by MTT assay. It is filed as functional, cell-based. To be noted: PC-3, 48 h. An outline of the steps: (§1)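 Panel: human prostate cancer PC-3, breast cancer MCF-7, erythroleukemia HEL, myelogenous leukemia K562 and lymphoid leukemia MOLT4 lines. Cells were exposed to compound for 48 h with MTT read-out.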
In general terms: Tetrazolium dyes change colour on reduction, which living cells bring about.

For another assay, the system named is MCF7. The assay is described as follows: Antiproliferative activity against human MCF7 cells after 48 hrs by MTT assay. The format is functional, cell-based. To be noted: MCF7, 48 h. An outline of the steps: as §1
Assay [2] has as its system HEL. As to the kind of experiment: Antiproliferative activity against HEL cells harboring JAK2 V617F mutant after 48 hrs by MTT assay. To be noted: Homo sapiens. The format is functional, cell-based. An outline of the steps:
as §1

The next assay has as its system K562. As to the kind of experiment: Antiproliferative activity against human K562 cells after 48 hrs by MTT assay. The format is functional, cell-based. The settings on record: K562, 48 h. Summed up: as §1
Another assay deals with MOLT-4. As to the kind of experiment: Antiproliferative activity against human MOLT4 cells after 48 hrs by MTT assay. The format is functional, cell-based. To be noted: MOLT-4, 48 h. Summed up: as §1
The target in assay [3] is Tyrosine-protein kinase ABL1 (Homo sapiens) (UniProt P00519). As to the kind of experiment: Inhibition of ABL (unknown origin) at 20 nM relative to control.
The target in assay [4] is ALK tyrosine kinase receptor (Homo sapiens) (UniProt Q9UM73). The assay is described as follows: Inhibition of ALK (unknown origin) at 20 nM relative to control.
In assay [5] the target is RAC-alpha serine/threonine-protein kinase (Homo sapiens) (UniProt P31749). The assay is described as follows: Inhibition of AKT1 (unknown origin) at 20 nM relative to control.
RAC-alpha serine/threonine-protein kinase (Homo sapiens), sequence (P31749 whole entry): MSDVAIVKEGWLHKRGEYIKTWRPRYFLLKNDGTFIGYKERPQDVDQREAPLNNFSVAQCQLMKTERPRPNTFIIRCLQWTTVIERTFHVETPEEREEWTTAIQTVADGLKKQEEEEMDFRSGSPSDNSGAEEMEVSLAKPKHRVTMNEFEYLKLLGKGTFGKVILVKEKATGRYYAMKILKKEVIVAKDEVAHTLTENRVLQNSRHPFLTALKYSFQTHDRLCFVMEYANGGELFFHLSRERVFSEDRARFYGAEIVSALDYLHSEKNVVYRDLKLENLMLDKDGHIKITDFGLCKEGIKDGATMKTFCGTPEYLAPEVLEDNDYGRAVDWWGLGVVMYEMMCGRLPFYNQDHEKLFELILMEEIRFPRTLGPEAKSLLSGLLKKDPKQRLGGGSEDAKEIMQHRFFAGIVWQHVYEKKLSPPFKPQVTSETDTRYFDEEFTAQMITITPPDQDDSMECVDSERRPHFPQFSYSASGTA
The target of assay [6] is Cyclin-dependent kinase 4 (Homo sapiens) (UniProt P11802). The assay is described as follows: Inhibition of CDK4 (unknown origin) at 20 nM relative to control.
Cyclin-dependent kinase 4 (Homo sapiens), sequence (P11802 whole entry): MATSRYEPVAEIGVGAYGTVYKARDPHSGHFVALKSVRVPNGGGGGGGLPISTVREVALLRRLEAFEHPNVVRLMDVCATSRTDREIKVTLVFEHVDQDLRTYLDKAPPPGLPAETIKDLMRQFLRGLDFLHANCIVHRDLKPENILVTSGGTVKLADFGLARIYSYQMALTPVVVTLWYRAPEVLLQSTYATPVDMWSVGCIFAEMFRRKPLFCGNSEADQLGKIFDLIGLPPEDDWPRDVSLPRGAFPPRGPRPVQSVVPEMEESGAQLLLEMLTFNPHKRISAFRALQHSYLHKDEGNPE
For assay [7], the target named is Mast/stem cell growth factor receptor Kit (Homo sapiens) (UniProt P10721). The assay is described as follows: Inhibition of c-Kit (unknown origin) at 20 nM relative to control.
Mast/stem cell growth factor receptor Kit (Homo sapiens), sequence (P10721 whole entry): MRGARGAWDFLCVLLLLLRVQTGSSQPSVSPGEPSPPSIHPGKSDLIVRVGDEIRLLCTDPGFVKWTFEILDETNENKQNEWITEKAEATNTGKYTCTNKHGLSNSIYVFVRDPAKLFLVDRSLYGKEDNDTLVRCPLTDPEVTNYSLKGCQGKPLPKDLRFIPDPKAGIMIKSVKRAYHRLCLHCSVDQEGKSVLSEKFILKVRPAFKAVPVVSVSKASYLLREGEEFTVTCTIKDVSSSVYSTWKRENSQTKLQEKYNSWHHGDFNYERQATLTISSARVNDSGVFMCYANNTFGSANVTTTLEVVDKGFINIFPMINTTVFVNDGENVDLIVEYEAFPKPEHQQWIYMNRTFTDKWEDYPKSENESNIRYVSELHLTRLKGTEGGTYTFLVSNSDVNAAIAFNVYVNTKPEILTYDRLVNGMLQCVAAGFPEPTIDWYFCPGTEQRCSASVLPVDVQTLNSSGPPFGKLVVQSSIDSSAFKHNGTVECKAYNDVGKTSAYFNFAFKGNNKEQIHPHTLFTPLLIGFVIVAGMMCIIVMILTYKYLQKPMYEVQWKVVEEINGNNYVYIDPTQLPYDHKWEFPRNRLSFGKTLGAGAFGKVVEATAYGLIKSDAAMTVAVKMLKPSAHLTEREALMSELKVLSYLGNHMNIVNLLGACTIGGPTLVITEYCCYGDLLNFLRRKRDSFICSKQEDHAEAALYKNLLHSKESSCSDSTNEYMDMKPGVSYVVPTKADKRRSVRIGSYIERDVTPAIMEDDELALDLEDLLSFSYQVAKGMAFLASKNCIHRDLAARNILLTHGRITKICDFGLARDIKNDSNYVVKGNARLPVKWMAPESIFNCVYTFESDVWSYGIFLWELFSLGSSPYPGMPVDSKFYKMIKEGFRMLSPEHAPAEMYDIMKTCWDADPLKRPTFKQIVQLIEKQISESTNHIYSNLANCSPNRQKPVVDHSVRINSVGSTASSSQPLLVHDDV
The target of assay [8] is Hepatocyte growth factor receptor (Homo sapiens) (UniProt P08581). The assay is described as follows: Inhibition of c-Met (unknown origin) at 20 nM relative to control.
Hepatocyte growth factor receptor (Homo sapiens), sequence (P08581 whole entry): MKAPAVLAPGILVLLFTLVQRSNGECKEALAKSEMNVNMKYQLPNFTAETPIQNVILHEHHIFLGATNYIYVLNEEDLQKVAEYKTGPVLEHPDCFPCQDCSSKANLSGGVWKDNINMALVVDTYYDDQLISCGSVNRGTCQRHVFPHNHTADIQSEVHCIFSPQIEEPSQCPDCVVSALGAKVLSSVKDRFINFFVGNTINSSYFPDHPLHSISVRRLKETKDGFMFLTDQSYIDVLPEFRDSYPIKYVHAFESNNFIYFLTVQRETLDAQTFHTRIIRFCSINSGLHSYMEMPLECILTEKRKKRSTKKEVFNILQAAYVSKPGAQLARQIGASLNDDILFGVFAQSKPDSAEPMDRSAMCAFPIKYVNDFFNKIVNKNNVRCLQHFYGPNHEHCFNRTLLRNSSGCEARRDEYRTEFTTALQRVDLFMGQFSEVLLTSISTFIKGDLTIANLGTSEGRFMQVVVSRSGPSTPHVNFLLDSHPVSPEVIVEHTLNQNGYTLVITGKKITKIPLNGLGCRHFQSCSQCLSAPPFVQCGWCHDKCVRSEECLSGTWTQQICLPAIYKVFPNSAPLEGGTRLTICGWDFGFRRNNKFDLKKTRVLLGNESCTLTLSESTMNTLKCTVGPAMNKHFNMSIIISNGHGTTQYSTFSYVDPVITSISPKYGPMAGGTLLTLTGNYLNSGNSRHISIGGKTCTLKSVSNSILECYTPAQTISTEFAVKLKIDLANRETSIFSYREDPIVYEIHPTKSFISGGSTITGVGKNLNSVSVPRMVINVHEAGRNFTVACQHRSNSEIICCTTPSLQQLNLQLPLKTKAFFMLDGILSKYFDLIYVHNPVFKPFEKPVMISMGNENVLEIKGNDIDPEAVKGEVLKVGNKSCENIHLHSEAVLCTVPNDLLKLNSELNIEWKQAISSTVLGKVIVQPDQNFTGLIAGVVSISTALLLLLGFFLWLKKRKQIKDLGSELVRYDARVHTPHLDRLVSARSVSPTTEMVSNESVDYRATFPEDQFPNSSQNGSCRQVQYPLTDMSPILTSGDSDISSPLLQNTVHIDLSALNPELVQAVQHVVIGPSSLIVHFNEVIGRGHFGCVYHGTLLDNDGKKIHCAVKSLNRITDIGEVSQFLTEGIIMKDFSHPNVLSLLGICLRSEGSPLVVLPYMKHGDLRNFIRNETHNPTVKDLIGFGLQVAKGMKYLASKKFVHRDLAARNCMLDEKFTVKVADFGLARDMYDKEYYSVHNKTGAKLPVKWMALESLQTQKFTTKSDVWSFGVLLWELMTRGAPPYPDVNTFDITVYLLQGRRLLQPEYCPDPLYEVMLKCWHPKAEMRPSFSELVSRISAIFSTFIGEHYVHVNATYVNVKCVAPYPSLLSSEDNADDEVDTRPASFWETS
In assay [9] the target is Epidermal growth factor receptor (Homo sapiens) (UniProt P00533). As to the kind of experiment: Inhibition of EGFR (unknown origin) at 20 nM relative to control.
For assay [10], the target named is Focal adhesion kinase 1 (Homo sapiens) (UniProt Q05397). As to the kind of experiment: Inhibition of FAK (unknown origin) at 20 nM relative to control.
Assay [11] has as its target Receptor-type tyrosine-protein kinase FLT3 (Homo sapiens) (UniProt P36888). As to the kind of experiment: Inhibition of FLT3 (unknown origin) at 20 nM relative to control.
Assay [12] has as its target Vascular endothelial growth factor receptor 2 (Homo sapiens) (UniProt P35968). As to the kind of experiment: Inhibition of VEGFR2 (unknown origin) at 20 nM relative to control.
Assay [13] deals with Platelet-derived growth factor receptor alpha (Homo sapiens) (UniProt P16234). The assay is described as follows: Inhibition of PDGFRalpha (unknown origin) at 20 nM relative to control.
Assay [14] addresses RAF proto-oncogene serine/threonine-protein kinase (Homo sapiens) (UniProt P04049). As to the kind of experiment: Inhibition of RAF1 (unknown origin) at 20 nM relative to control.
Assay [15] has as its target Proto-oncogene tyrosine-protein kinase Src (Homo sapiens) (UniProt P12931). As to the kind of experiment: Inhibition of SRC (unknown origin) at 20 nM relative to control.
Assay [16] addresses Non-receptor tyrosine-protein kinase TYK2 (Homo sapiens) (UniProt P29597). As to the kind of experiment: Inhibition of TYK2 (unknown origin) at 20 nM relative to control.
Assay [17] can be described thus: Selectivity ratio of IC50 for human PC3 cells to IC50 for HEL cells harboring JAK2 V617F mutant. The format is functional.
Assay [18] in a line: Selectivity ratio of IC50 for human MCF7 cells to IC50 for HEL cells harboring JAK2 V617F mutant. It is filed as functional.
The nature of assay [19]: Selectivity ratio of IC50 for human MOLT4 cells to IC50 for HEL cells harboring JAK2 V617F mutant. The format is functional.
Assay [20] in a line: Selectivity ratio of IC50 for human PC3 cells to IC50 for human K562 cells. It is filed as functional.
Assay [21] can be described thus: Selectivity ratio of IC50 for human MCF7 cells to IC50 for human K562 cells. The format is functional.
Assay [22] can be described thus: Selectivity ratio of IC50 for human MOLT4 cells to IC50 for human K562 cells. It is filed as functional.
Assay [23] deals with Tyrosine-protein kinase JAK1 (Homo sapiens, UniProt P23458). As to the kind of experiment: Inhibition of human recombinant JAK1 using Ulight-CAGAGAIETDKEYYTVKD as substrate by LANCE assay. In general terms: TR-FRET usually uses a lanthanide donor and a delayed reading to cut background.
Assay [24] concerns the target Tyrosine-protein kinase JAK3 (Homo sapiens, UniProt P52333). As to the kind of experiment: Inhibition of human recombinant JAK3 using Ulight-CAGAGAIETDKEYYTVKD as substrate by LANCE assay.

Non-receptor tyrosine-protein kinase TYK2 (Homo sapiens), sequence (P29597 whole entry): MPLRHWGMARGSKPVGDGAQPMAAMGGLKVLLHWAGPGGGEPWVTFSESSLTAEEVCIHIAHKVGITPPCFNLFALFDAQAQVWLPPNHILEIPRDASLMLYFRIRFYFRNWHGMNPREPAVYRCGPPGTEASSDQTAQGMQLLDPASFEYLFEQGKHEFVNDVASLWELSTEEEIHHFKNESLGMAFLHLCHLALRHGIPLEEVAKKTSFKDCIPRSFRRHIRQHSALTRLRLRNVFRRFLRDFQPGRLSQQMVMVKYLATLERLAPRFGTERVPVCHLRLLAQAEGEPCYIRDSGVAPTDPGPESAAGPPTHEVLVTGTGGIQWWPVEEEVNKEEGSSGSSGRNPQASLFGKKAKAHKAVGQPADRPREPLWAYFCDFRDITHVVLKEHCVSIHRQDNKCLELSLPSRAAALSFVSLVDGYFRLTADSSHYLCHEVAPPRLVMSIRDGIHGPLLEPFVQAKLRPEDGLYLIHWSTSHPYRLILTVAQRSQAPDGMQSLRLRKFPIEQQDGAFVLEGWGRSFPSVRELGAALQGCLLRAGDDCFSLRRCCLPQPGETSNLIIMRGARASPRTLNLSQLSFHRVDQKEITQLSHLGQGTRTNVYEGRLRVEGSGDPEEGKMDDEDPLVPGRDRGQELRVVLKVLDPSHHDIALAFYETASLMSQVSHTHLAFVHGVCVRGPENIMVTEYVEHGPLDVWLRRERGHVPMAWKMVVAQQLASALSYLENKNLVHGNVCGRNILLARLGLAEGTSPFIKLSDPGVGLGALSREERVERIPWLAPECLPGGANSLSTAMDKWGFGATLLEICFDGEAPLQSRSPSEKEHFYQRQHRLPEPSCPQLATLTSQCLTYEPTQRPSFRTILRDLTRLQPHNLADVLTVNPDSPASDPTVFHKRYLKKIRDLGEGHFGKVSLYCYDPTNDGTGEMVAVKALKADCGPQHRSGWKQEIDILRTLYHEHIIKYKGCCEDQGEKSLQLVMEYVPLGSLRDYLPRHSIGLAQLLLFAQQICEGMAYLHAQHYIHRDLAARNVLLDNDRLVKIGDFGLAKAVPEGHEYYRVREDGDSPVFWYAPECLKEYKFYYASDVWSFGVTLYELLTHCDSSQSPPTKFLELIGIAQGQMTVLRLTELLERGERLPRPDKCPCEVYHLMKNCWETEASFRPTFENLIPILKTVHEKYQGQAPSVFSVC
RAF proto-oncogene serine/threonine-protein kinase (Homo sapiens), sequence (P04049 whole entry): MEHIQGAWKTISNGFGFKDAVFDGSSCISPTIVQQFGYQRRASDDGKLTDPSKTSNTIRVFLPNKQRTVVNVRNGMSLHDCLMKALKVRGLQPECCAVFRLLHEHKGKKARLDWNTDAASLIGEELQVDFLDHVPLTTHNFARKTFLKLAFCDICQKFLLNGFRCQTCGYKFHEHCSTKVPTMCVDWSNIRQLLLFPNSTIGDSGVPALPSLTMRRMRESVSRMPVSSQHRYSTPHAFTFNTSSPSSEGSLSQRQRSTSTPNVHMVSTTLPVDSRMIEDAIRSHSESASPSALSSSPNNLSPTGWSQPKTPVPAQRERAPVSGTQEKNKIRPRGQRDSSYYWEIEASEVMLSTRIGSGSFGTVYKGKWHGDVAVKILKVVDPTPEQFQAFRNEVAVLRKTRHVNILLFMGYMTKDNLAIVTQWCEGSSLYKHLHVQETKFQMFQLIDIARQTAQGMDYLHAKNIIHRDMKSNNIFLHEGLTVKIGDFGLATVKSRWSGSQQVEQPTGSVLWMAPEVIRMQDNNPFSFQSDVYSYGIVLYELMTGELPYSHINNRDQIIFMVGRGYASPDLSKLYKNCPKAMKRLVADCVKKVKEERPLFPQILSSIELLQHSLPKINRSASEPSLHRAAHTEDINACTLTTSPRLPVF

Regarding `C#Cc1cccc(Nc2nc(Nc3cn[nH]c3)nc3ccccc23)c1`, the Activity with HEL [1] is given as less than 50%.
Regarding `c1ccc(Nc2nc(Nc3cn[nH]c3)nc3[nH]ccc23)cc1`, in the assay with HEL [1], the Activity is reported as more than 50%. For the same molecule, the IC50 in the assay on PC-3 is 4470 nM; in the assay with MCF7, more than 5000 nM; in the assay on HEL [2] it was 350 nM; in the assay with K562, 370 nM; with MOLT-4, more than 5000 nM. Besides, the inhibition in assay [3] is 3.1%; in assay [4] it was 15.1%; in [5], -3%; in assay [6], -5.3%; in assay [7], 0.6%; in assay [8], 6.3%. In addition, the inhibition in assay [9] amounted to 8.3%; in [10], 7.4%; in [11], 15.2%; in [12] it was 0%; in assay [13] it was 11.9%; in [14], 3.7%. Also, the inhibition in [15] was 12.6%; in assay [16], 34.6%. The “Ratio IC50” value in assay [17], in assay [18], in assay [19], in assay [20], in assay [21] and in assay [22] was more than 10 throughout.
On to `C#Cc1cccc(Nc2ccnc(Nc3cn[nH]c3)n2)c1`, for which the Activity with HEL [1] is recorded as less than 50%.
Still for that read-out and setting: the result for `N#Cc1ccccc1Nc1ccnc(Nc2cn[nH]c2)n1` reads less than 50%; that for `Fc1cnc(Nc2cn[nH]c2)nc1Nc1ccccc1`, less than 50%; that for `c1ccc(Nc2nc(Nc3cn[nH]c3)nc3ccccc23)cc1`, less than 50%.
With `Clc1ccccc1CNc1nc(Nc2cn[nH]c2)nc2[nH]ccc12`, the Activity in the assay with HEL [1] was more than 50%. Further, the half-maximal inhibitory concentration (IC50) in the assay on PC-3 was 13500 nM; in the assay with MCF7 it was more than 5000 nM; in the assay on K562, 3720 nM; with MOLT-4, more than 5000 nM.
`Clc1ccccc1Nc1ccnc(Nc2cn[nH]c2)n1` yielded an Activity in the assay with HEL [1] of less than 50%.
As to `N#CC[C@H](C1CCCC1)n1cc(-c2ncnc3[nH]ccc23)cn1` [RUXOLITINIB], the IC50 in the assay on PC-3 was more than 5000 nM; in the assay on MCF7, more than 5000 nM; in the assay on HEL [2], 2620 nM; with K562 it was 10300 nM.
`Fc1ccc(Nc2nc(Nc3cn[nH]c3)ncc2Cl)cc1` gave an Activity with HEL [1] of more than 50%. Moreover, the IC50 in the assay with PC-3 was 1030 nM; in the assay on MCF7 it was 1870 nM; in the assay on HEL [2], 1180 nM; in the assay with K562 it was 1860 nM; with MOLT-4, 3280 nM.
The molecule `COc1ccc(Nc2nc(Nc3cn[nH]c3)ncc2F)cc1` displayed an Activity in the assay with HEL [1] of less than 50%.
`COc1ccc(Nc2nc(Nc3cn[nH]c3)ncc2Cl)cc1` displayed an Activity in the assay on HEL [1] of more than 50%. The concentration for half-maximal inhibition (IC50) in the assay with PC-3 came to 2300 nM; in the assay with HEL [2] it was 1760 nM; in the assay with K562, 2080 nM.
In turn, `Clc1ccc(Nc2nc(Nc3cn[nH]c3)ncc2Cl)cc1` yielded an Activity in the assay on HEL [1] of more than 50%. Also, the IC50 is 2570 nM with PC-3; 1930 nM in the assay on MCF7; 1530 nM in the assay on HEL [2]; 1700 nM with K562; 1370 nM with MOLT-4.
In the assay with HEL [1], `Clc1cnc(Nc2cn[nH]c2)nc1Nc1ccccc1` came in with an Activity of more than 50%. In addition, the half-inhibitory concentration (IC50) in the assay on PC-3 was 5380 nM; with MCF7 it was 3660 nM; with HEL [2], 5930 nM; in the assay with K562, more than 8300 nM; with MOLT-4, more than 5000 nM.
Take `Clc1ccc(Nc2ccnc(Nc3cn[nH]c3)n2)cc1`: the Activity with HEL [1] is recorded as less than 50%.
`Clc1ccccc1Nc1nc(Nc2cn[nH]c2)ncc1Cl` gave an Activity in the assay with HEL [1] of more than 50%. For the same molecule, the half-inhibitory concentration (IC50) in the assay on PC-3 was 1130 nM; in the assay on MCF7 it was 1100 nM; in the assay on HEL [2], 1240 nM; with K562 it was 1290 nM; in the assay on MOLT-4 it was 1260 nM.
Regarding `COc1ccc(Nc2nc(Nc3cn[nH]c3)nc3ccccc23)cc1`, the Activity in the assay with HEL [1] is less than 50%.
Consider `COc1ccc(Nc2nc(Nc3cn[nH]c3)nc3[nH]ccc23)cc1`, for which the Activity in the assay on HEL [1] is more than 50%.
Still for that read-out and setting: the result for `Clc1ccccc1CNc1nc(Nc2cn[nH]c2)nc2ccccc12` reads less than 50%.
In the assay with HEL [1], `Clc1cccc(Nc2nc(Nc3cn[nH]c3)nc3ccccc23)c1` came in with an Activity of less than 50%. In addition, the IC50 with MCF7 is more than 5000 nM; in the assay with HEL [2] it was 9710 nM; in the assay with K562 it was more than 8300 nM.
In the case of `Clc1cccc(Nc2nc(Nc3cn[nH]c3)ncc2Cl)c1`, the half-inhibitory concentration (IC50) in [23] was determined as 3.4 nM; in [24], 3.5 nM; with PC-3, 1080 nM; with MCF7 it was 1330 nM; in the assay on HEL [2], 1080 nM; in the assay on K562, 770 nM. In the assay with MOLT-4, this molecule showed an IC50 of 1610 nM. In the assay with HEL [1], the Activity is more than 50%. The inhibition in assay [3] was -3.1%; in [4], 6.9%; in assay [5] it was 7.5%; in [6], 36.2%; in assay [7] it was 12.1%; in assay [8], 17.9%. The inhibition is 10.5% in [9]; 33.5% in assay [10]; 78.7% in [11]; 48.6% in assay [12]; 54.1% in assay [13]; -7.1% in [14]. The inhibition in [15] worked out at 27%; in assay [16] it was 79.4%.
As for `Clc1ccc(Nc2nc(Nc3cn[nH]c3)nc3[nH]ccc23)cc1`, in the assay on HEL [1], the Activity is more than 50%.
Still for that read-out and setting: the result for `Clc1ccc(Nc2nc(Nc3cn[nH]c3)nc3ccccc23)cc1` reads less than 50%.
`Fc1cnc(Nc2cn[nH]c2)nc1Nc1ccc(Cl)cc1` gave an Activity with HEL [1] of less than 50%. For the same molecule, the IC50 with PC-3 worked out at 10400 nM; in the assay with HEL [2], 3960 nM; in the assay with K562, 3790 nM.

Values taken from ChEMBL document CHEMBL4428138, “Design, Synthesis, and Antitumor Evaluation of 4-Amino-(1H)-pyrazole Derivatives as JAKs Inhibitors” (ACS Med Chem Lett, 2016).
